For data set [1], the system named is Escherichia coli. Put plainly: Antibacterial activity against uropathogenic Escherichia coli UTI89 infected in human 5637 cells assessed as decrease in intracellular bacterial level at 700 to 1000 ug/ml after 12 hrs by serial dilution method. Format: functional, organism-based. In outline: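 Confluent 5637 monolayers in triplicate infected with UTI89 (24-h static LB culture, type 1 pili) at MOI ~15 and spun 600 × g for 5 min. After 2 h: gentamicin 100 μg/ml for 2 h, then 10 μg/ml for 14 h. Then 12 h with drug at two concentrations. Cells lysed in 0.4% Triton X-100 and plated on LB agar. Titers expressed relative to 800 μg/ml gentamicin. ≥3 independent assays.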

The subject of data set [2] is Escherichia coli. Put plainly: Antibacterial activity against uropathogenic Escherichia coli UTI89 infected in CBA/J mouse assessed as decrease in bacterial invasion into layers of urothelium at 1 mg/kg, po administered on day 3 postinfection daily for 3 days measured on day 9 post-inoculation. It counts as functional, organism-based. Also noted: dose 1 mg/kg.
The test system of data set [3] is Escherichia coli. Description: Antibacterial activity against uropathogenic Escherichia coli UTI89 infected in CBA/J mouse assessed as decrease in bacterial load in bladder at 1 mg/kg, po administered on day 3 postinfection daily for 3 days measured on day 9 post-inoculation. The settings on record: Urinary bladder. It counts as functional, organism-based. Also noted: dose 1 mg/kg. The essentials:
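Female CBA/J mice, 7–8 weeks old, inoculated transurethrally with ~10^7 CFU UTI89 (24-h static LB culture) in 50 μl PBS. From day 3, one oral gavage daily for 3 days, 50 μl; controls given water. On day 9, bladders homogenized in PBS with 0.025% Triton X-100 and plated on LB agar for CFU. 11 mice from two experiments; Mann-Whitney U test.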

For data set [4], the system named is Escherichia coli. Description: Antibacterial activity against uropathogenic Escherichia coli UTI89 infected in CBA/J mouse assessed as decrease in bacterial invasion into layers of urothelium at 1 mg/kg, po administered on day 3 postinfection daily for 3 days measured on day 9 post-inoculation in presence of Triton X-100. Format: functional, organism-based. Also noted: dose 1 mg/kg.

Data set [5] has as its system Escherichia coli. Put plainly: Antibacterial activity against uropathogenic Escherichia coli UTI89 assessed as degradation of preexisting biofilm after 24 hrs by microscopy. Format: functional, organism-based. In outline:
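UTI89 diluted 1:100 into M9 medium and grown statically 48 h at 37°C in microtiter wells. Nonadherent cells removed, fresh M9 ± drug added for 24 h, using the higher of two tested concentrations. Viable bacteria in biofilms visualized by Live/Dead BacLight staining and microscopy.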

In data set [6] the test system is Escherichia coli. Description: Antibacterial activity against uropathogenic Escherichia coli UTI89 isolated from urine samples of infected CBA/J mouse after 24 hrs by disk diffusion assay. Format: functional, organism-based. The essentials:
(§1)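 Urine collected by gentle bladder pressure 2 h after oral dosing of UTI89-infected CBA/J mice. 10 μl spotted on 7-mm filter discs, placed on fresh UTI89 lawns on LB agar. Clearance diameter measured after 24 h at 37°C. Urine drug level calculated from standard curves of discs holding known antibiotic concentrations.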
In general terms: In agar diffusion tests the substance spreads into inoculated agar from a disc or well.

The test system of data set [7] is 5637. Description: Cytotoxicity against human 5637 cells assessed as mild induction of cell death by trypan blue exclusion assay. It counts as cell-based. The essentials:
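Integrity of 5637 cells after drug treatment assessed by 0.4% trypan blue exclusion, following a standard protocol.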

The test system of data set [8] is Escherichia coli. Put plainly: Antibacterial activity against uropathogenic Escherichia coli UTI89 assessed as inhibition of biofilm formation after 24 hrs by microtiterplate-based assay. Format: functional, organism-based. In outline: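 Biofilms of UTI89 formed for 48 h at 37°C without shaking in M9 (1:100 inoculum, triplicate wells). Fresh M9 ± drug (higher of two tested concentrations) then added for 24 h. Biomass stained with 0.1% crystal violet, solubilized in DMSO, read at A562, and expressed relative to untreated controls. Three independent experiments.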

Data set [9] relates to 5637. Description: Cytotoxicity against human 5637 cells assessed as mild induction of cell death by LDH release assay. It counts as cell-based.
A short description of data set [10]: Drug level in Escherichia coli UTI89-infected CBA/J mouse urine at 1 mg/kg, po after 2 hrs. Format: ADME, organism-based. Also noted: dose 1 mg/kg, route oral. To be noted: in vivo. In outline: as §1

Each structure is given as a SMILES string. Active and inactive are the calls of the source. The rule behind the calls is not given here.

On to `C[C@@H]1O[C@@H]1P(=O)(O)O` [FOSFOMYCIN], for which the inhibition entry in data set [1] and in data set [4] was “Active” throughout. The inhibition result in data set [2] and in data set [3] was “inactive” each time. The outcome in [5] and in data set [6] was Active. Besides, the Activity result in [7] and in data set [9] was “Toxic” each time. In addition, the Biofilm inhibition activity entry in [8] is “Active”. In data set [10], the Drug uptake amounted to 4 µg/mL.

The record behind these values is ChEMBL document CHEMBL1255465, “Persistence of uropathogenic Escherichia coli in the face of multiple antibiotics” (Antimicrob Agents Chemother, 2010).
